Test results as given in the EternaBench riboswitch data.

Tested on: MS2 coat protein
Assay: apparent Kd, MS2 coat protein; higher = weaker binding; RNA-MaP array; FMN 200 µM where present
Procedure, shortened: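 The apparent Kd comes from binding curves fitted cluster by cluster, filtered, and summarised as a median. Those curves followed SNAP-549-labelled MS2 coat protein from 0.7 or 1.5 nM, doubling to 3 µM, on Illumina sequencing-chip clusters where stalled E. coli RNA polymerase had transcribed the designs, without and then with constant ligand. The buffer was 100 mM Tris-HCl pH 7.5, 80 mM KCl, 4 mM MgCl2, BSA, DTT, yeast tRNA and Tween-20, and green signal was normalised to red-channel RNA signal and control-cluster median Fmax.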

[1] = designed as: ON switch for flavin mononucleotide, no ligand
[2] = ligand present: flavin mononucleotide, designed as: ON switch for flavin mononucleotide
[3] = designed as: OFF switch for flavin mononucleotide, no ligand
[4] = ligand present: flavin mononucleotide, designed as: OFF switch for flavin mononucleotide

Sequence: CUAUGAGCGAUAGGAUAUACUGAGAUUGAAUGGGUAGAAGGAUCGAUCGUGUAGAAGACAUGAGGAUCACCCAUGUUACGGGCC
- apparent Kd [1]: 73.9 nM
- apparent Kd [2]: 93.5 nM

Sequence: GAGCUAUGAGGAUAUGCAUAGAUACGGAUUCGUGUAGUACUACAUGAGGAUCACCCAUGUAGAAGGCGUGGCAG
- apparent Kd [3]: 14.3 nM
- apparent Kd [4]: 15.9 nM

Sequence: AAGUAGAUCCGAGGAUAUACAAUCCGGAAACGGUACAUGAGGAUCACCCAUGUAGAAGGCGGAUCUACAGGUACUAAAGUACCA
- apparent Kd [3]: 6.5 nM
- apparent Kd [4]: 8.32 nM

Sequence: GCGUUGAACGAGAAGGCCAAUACAUGAGGAUCACCCAUGUUUAGAUGUUUUGGAGGAUAUCGUACGUAGUCAAAAGAGCAACGC
- apparent Kd [3]: 11.3 nM
- apparent Kd [4]: 10.2 nM

Sequence: AAUCCACAUGAGGAUCACCCAUGUCAGGAUAUCGCGCGCGCGUUUUCGGUCUCGCGCGCGAGAAGGGACGGCUG
- apparent Kd [3]: 24 nM
- apparent Kd [4]: 48.2 nM

Sequence: UAUAUAUAGUAAGGAUAUGUAUUAAUUGUAUAAACAGAAGGUACUGACAUGAGGAUCACCCAUGUUUUAGUGUGGGCAUGUAGA
- apparent Kd [3]: 91.3 nM
- apparent Kd [4]: 149 nM

Sequence: CGGCGUAGCGUAAGGAUAUCGCGCGGUGUAAUUGUUGAGAAGGUACAUGAGGAUCACCCAUGUGGUCAGCCGGC
- apparent Kd [3]: 40 nM
- apparent Kd [4]: 40 nM

Sequence: GUCGGAAACGACAAAAGUAGCAUAGGAGAAGGCAUGUCAUAAGACAUGAGGAUCACCCAUGUCCGUGAGGAUAUCCUAUGCUAC
- apparent Kd [1]: 8.14 nM
- apparent Kd [2]: 6.15 nM

Sequence: AAAAAACAUGAGGAUCACCCAUGUCAAAAGACGUGAGGAUAUGUACAGACUUCGGUCUGUACAGAAGGCACGAAAA
- apparent Kd [1]: 25.4 nM
- apparent Kd [2]: 21.2 nM

Sequence: GGCUGGUGAGCAGGAUAUGGUCGUGCCUUUGUUCGUGGUCCCACAUGAGGAUCACCCAUGUUCGACCAGAAGGGCUGACUUGAG
- apparent Kd [3]: 31 nM
- apparent Kd [4]: 18.9 nM

Sequence: CGCUACUACCAGAAGGACAUGAGGAUCACCCAUGUAGGAUAUGGGUUACACGUUCCUGUGUUUUGUUACUACGCUACGUAUGCG
- apparent Kd [1]: 621 nM
- apparent Kd [2]: 29 nM

Sequence: CAGGUAGCUAGAGGAUAUACACGUCUGGAUAAACCAGACGAAUAAACCACAUGAGGAUCACCCAUGUAGAAGGCUAGCUGCCUG
- apparent Kd [3]: 15.2 nM
- apparent Kd [4]: 22.7 nM

Sequence: UGUGUGUGACAGGAUAUGCUGGUUGUGAGACGGGUAGAAGGGUCUACAUGAGGAUCACCCAUGUGGCCGGUUGG
- apparent Kd [3]: 23.1 nM
- apparent Kd [4]: 20.6 nM

Sequence: UUGGACGUCGUAGGAUAUGUAGCAUAUUCCUACAUGAGGAUCACCCAUGUUGACAUGGAAGAAGGACAGAAGGACGAUGUCCAU
- apparent Kd [1]: 5.61 nM
- apparent Kd [2]: 5.36 nM

Sequence: ACAUGAGGAUCACCCAUGUAUUUGUAGGAUAUACUGUAUUGUUUAUUACUCUAAUUAAUAUGUUUGUAGAAGGACAUUGCAUGA
- apparent Kd [3]: 8.39 nM
- apparent Kd [4]: 9.86 nM

Sequence: ACAUGAGGAUCACCCAUGUUAAGCGAGGAUAUUUCACUGCACAUGAGGUUCGCCCAUGUCCUGCGGAAGAAGGUGCAAAUAAUU
- apparent Kd [1]: 48.1 nM
- apparent Kd [2]: 23.4 nM

Sequence: UGUUGUAUUACAGGAUAUCUAUGAUUUUUAUUUAGAGAAGGGUAUUCACAUGAGGAUCACCCAUGUAUAUACGAGGAAGUUGUG
- apparent Kd [1]: 46.1 nM
- apparent Kd [2]: 51.7 nM

Sequence: GGAUGACAUAGUCAUCUUUAACGAACAUGAGGAUCACCCAUGUAGGAUAUGCUACUCAACGAGUAGCAGAAGGACAUGUGUCUU
- apparent Kd [3]: 25.9 nM
- apparent Kd [4]: 127 nM

Sequence: AUGAGGGAAGUAGGAUAUGAUCAAGACAUGAGGAUCACCCAUGUAAUGAGGGUGUGUGUCUUUGUUCAGAAGGACUUGUAUCAA
- apparent Kd [3]: 60.4 nM
- apparent Kd [4]: 60.4 nM

Sequence: GUCAGCUCGUGAGGAUAUACAACACUACUUCGGCAGUGUAUUAAGAUCACAUGAGGAUCACCCAUGUAGAAGGCACGAGCUGAU
- apparent Kd [3]: 14 nM
- apparent Kd [4]: 228 nM

Sequence: CUCACAAGAGGAUAUUAAUAGCUUAACAUGAGGAUCACCCAUGUCCUUUUCUCGGGAUUUUGAGAAGGCUUGUGUG
- apparent Kd [3]: 341 nM
- apparent Kd [4]: 189 nM

Sequence: AAUAUAGAGCUGGUCUCAAAAUAAACAUGAGGAUCACCCAUGUAGGAUAUCAGCACGAUAAGUGCUGAGAAGGACAUCCAGCUC
- apparent Kd [3]: 16.3 nM
- apparent Kd [4]: 18.4 nM

Sequence: AGCUACGUUUCGUAGCAGCUAGGUGAGGAUAUCCACUCGACAUGAGGAUCACCCAUGUAAACAUGGGAGAAGGCGCCUAGAAAG
- apparent Kd [1]: 84.9 nM
- apparent Kd [2]: 10.6 nM

Sequence: CAGUACUGAGGAUAUACAUGAGGAUCACCCAUGUGAAUAGCAUAGGAAACUAUGCUAUGUAGAAGGCAGUACUG
- apparent Kd [3]: 14.1 nM
- apparent Kd [4]: 22.6 nM

Sequence: AUAAGCAUUUAUGUGUGCGUAGCACAGGAUAUGCUCCGCGCACAUGAGGAUCACCCAUGUUCGCAGCAGAAGGGUGCAUGCGUU
- apparent Kd [1]: 330 nM
- apparent Kd [2]: 61.5 nM

Sequence: UGUUUUCAUGUAGGAUAUGCUUGUCGUAGAUACGCAGAAGGACAUGAGGAUCACCCAUGUUAAUGCGACAGAGUUUAGAUUCUU
- apparent Kd [3]: 17.5 nM
- apparent Kd [4]: 31.9 nM

Sequence: CGGCGGAAAGGAUAUGCAGAAAUAUCAAAAUGUGGGCCACGACAUGAGGAUCACCCAUGUAGAAGGUUCAGCCG
- apparent Kd [3]: 15.5 nM
- apparent Kd [4]: 12.7 nM

Sequence: AGACCGCUACGCCGGUUUCACGCACAGGAUAUGCGGUUACAUGAGGAUCACCCAUGUGGCCAUGUGUAGAAGGGUGGUUCGUGC
- apparent Kd [1]: 37 nM
- apparent Kd [2]: 30.1 nM

Sequence: AUGUACCUAGGAUAUACAUGAGGAUCACCCAUGUAGCUUCACGUGGUAGGAUCCUUUGGUAGAAGGAGGAUCUU
- apparent Kd [3]: 37.3 nM
- apparent Kd [4]: 68.2 nM

Sequence: AUAAAACAUGAGGAUCACCCAUGUCAACAAAGUCGAGGAUAUGGGCAAUUAAAAUAAGAACCAGAAGGCGAAUAAU
- apparent Kd [1]: 172 nM
- apparent Kd [2]: 39.8 nM

Sequence: AUGCUUCACACAGGAUAUACAUGAGGAUCACCCAUGUGUCCUAAGUAGCUGACACGAGCUACGCGGUAGAAGGGUGUGAAGCAU
- apparent Kd [3]: 21.6 nM
- apparent Kd [4]: 154 nM

Sequence: GUAGUGUAUGUAGGAUAUGUGAAGCAAAGCUUCACAGAAGGACAUGAGGAUCACCCAUGUAUUGCAGUCAGCAAUCUGACUGCU
- apparent Kd [3]: 41 nM
- apparent Kd [4]: 145 nM

Sequence: UCUGUUGAAGGAUAUGCGUAAUGAGUUACGGCUCGAGGUCUACAUGAGGAUCACCCAUGUAGAAGGUCAUCAGA
- apparent Kd [3]: 16.4 nM
- apparent Kd [4]: 15.9 nM

Sequence: GGAUAGGACAGAGGAUAUACGUGCUAGAGAUACUAGCAAAAUUUCCUCACAUGAGGAUCACCCAUGUAGAAGGCAGUCCUAUCG
- apparent Kd [3]: 4.95 nM
- apparent Kd [4]: 7.33 nM

Sequence: UUACAUACAAAGGUACAUGAGGAUCACCCAUGUUUGUUGGGAAGAAGGGUAACAGUACUACAUAUAUAGGAUAUUUCACAAAUA
- apparent Kd [1]: 122 nM
- apparent Kd [2]: 86.6 nM

Sequence: GUAGCUAUCGGAGGAUAUCCUCAGCGGAAACGCACAUGAGGAUCACCCAUGUAAAUAAAUAAUUUGGAGAAGGCCGAUAGCUAC
- apparent Kd [1]: 292 nM
- apparent Kd [2]: 18.6 nM

Sequence: GUGUACAGAGGAUAUAUAUGAGCAUGGAAACAUGCAUCUUCACAUGAGGAUCACCCAUGUAGAAGGCUGUACAC
- apparent Kd [3]: 15.7 nM
- apparent Kd [4]: 49.2 nM

Sequence: UUUUUAUUUGCAGGAUAUUGUAUUUUAUUACAUCAAGAAGGGCAUUACAUGAGGAUCACCCAUGUCUUCCUAUGGUUAACUAGU
- apparent Kd [3]: 12.3 nM
- apparent Kd [4]: 10.2 nM

Sequence: CAUGUGUAAGGAUAUGACAAUGGUAUCUUCGGAUACCAUUGUCAGAAGGUACAUGAGGAUCACCCAUGUACAUC
- apparent Kd [3]: 14.3 nM
- apparent Kd [4]: 16.8 nM

Sequence: GAGGUGUUAGGAUAUCGGAGAUGGAGACCGACGGGAUGAGCCGAGAAGGAACAUGAGGAUCACCCAUGUAGGUG
- apparent Kd [3]: 461 nM
- apparent Kd [4]: 283 nM

Sequence: GGAUAGGACAGAGGAUAUACGAGCUAGAGAUACUAGCAAAAUUUCCUCACAUGAGGAUCACCCAUGUAGAAGGCUGUCCUAUCG
- apparent Kd [3]: 17.5 nM
- apparent Kd [4]: 536 nM

Sequence: ACAUUCACUCGACUGGUUCUUAACAUGAGGAUCACCCAUGUAGAGGAUAUAGGAAUUCUGGGUUCCUAGAAGGCUACGUGAGUG
- apparent Kd [3]: 15.9 nM
- apparent Kd [4]: 76.7 nM

Sequence: UUGACGGCAGGAUAUACAUGAGGAUCACCCAUGUAAAUUUUUCGUUUAACUUGAAUGUGUAGAAGGGCCAAAUU
- apparent Kd [3]: 19 nM
- apparent Kd [4]: 20 nM

Sequence: AACUGAGCCCAAGGAUAUCCUCACUUCCACUACAUGAGGAUCACCCAUGUCAGAUCGUCUGUGUAGGAGAAGGUGGUGUACAUG
- apparent Kd [1]: 330 nM
- apparent Kd [2]: 623 nM

Sequence: GUUGUGUCAGGAUAUACGUUUGUUUUUUUUUUUGUUGUUUAGUAGAAGGGACAUGAGGAUCACCCAUGUUUGUU
- apparent Kd [3]: 25.7 nM
- apparent Kd [4]: 28.2 nM

Sequence: UAGCAUUGCCUUUGGUAGUGCCUUACAUGAGGAUCACCCAUGUAGGAUAUGGUAGGCUUUGCUUACCAGAAGGACAUGGUAAUU
- apparent Kd [3]: 52.9 nM
- apparent Kd [4]: 259 nM

Sequence: GGAUAGGACAGAGGAUAUACGUGCUAGAGAUACUAGCAAAAUUUCCUCACAUGAGGAUCACCCAUGUAGAAGGCUGUCCUUUCG
- apparent Kd [3]: 17.9 nM
- apparent Kd [4]: 473 nM

Sequence: AUGCUUAUCGAAGGAUAUGGUUACAUGAGGAUCACCCAUGUUAUGCUUGGUUACUUGUUUAGUUUCCAGAAGGUCGAUUAGUUA
- apparent Kd [3]: 46.9 nM
- apparent Kd [4]: 174 nM

Sequence: GCUUAGUAAGGAUAUUCACCGAUAAACAUGAGGAUCACCCAUGUCAUGUACCGUCGCCCGGAAGAAGGUACAGGCU
- apparent Kd [3]: 49.6 nM
- apparent Kd [4]: 44.9 nM

Sequence: GGAUCGAUAGUGAGGAUAUACCACUGGAUACAGUGGUAGAAGGCACAUGAGGAUCACCCAUGUCCUAACGAUCC
- apparent Kd [3]: 20.6 nM
- apparent Kd [4]: 99.4 nM

Sequence: CUAUGCCGAAUAGGAUAUUCGAUCAAAAGGAUAGAAGAAGGGUUACAUGAGGAUCACCCAUGUAUGCACAUGAGGAUCCCUUAG
- apparent Kd [3]: 279 nM
- apparent Kd [4]: 316 nM

Sequence: AAUGGGCAGCAGAAGGCAUGUCAUAAGACAUGAGGAUCACCCAUGUAGUUAAGGCGAAAGCCGCAUGAGGAUAUGCUGCCCUAA
- apparent Kd [1]: 66 nM
- apparent Kd [2]: 6.71 nM

Sequence: AAAAGACAUGAGGAUCACCCAUGUAAAAACAUAGGAGGAUAUGUCUGGAAACUAGACUGGACAGAAGGCCUUUGUC
- apparent Kd [1]: 33.3 nM
- apparent Kd [2]: 25 nM

Sequence: GGAUAGUGUCGUUAUCCGUAGCGAACAUGAGGAUCACCCAUGUAGGAUAUGUUAUUAAACUAAUAACAGAAGGGCGUUGGUCUC
- apparent Kd [3]: 121 nM
- apparent Kd [4]: 147 nM

Sequence: AAUAUGUUGCAGAAGGUUAUAUUUUUUUAGUACCUCAUGACAUGAGGAUCACCCAUGUUUUUGUUGAAGGAUAUGCAAUAUAUU
- apparent Kd [3]: 17.1 nM
- apparent Kd [4]: 14.3 nM
